Measurements reported in ChEMBL document CHEMBL5625195, “Identification of novel tetrahydroquinoxaline derived phenyl ureas as modulators of the hepatitis B virus nucleocapsid assembly” (Eur J Med Chem, 2023).
The source made the active and inactive calls. The rule behind the calls is not given here.

Experiments:
Hepatitis B virus [1] = assay: Antiviral activity against HBV infected in AML12HBV10 cells assessed as reduction viral replication incubated for 48 hrs; assay type: functional, organism-based; details: AML12HBV10, 48 h
In short: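 AML12HBV10 cells were seeded at 2 x 10^4 per well without tetracycline. After one day, 2-fold serial dilutions (10 μM to 0.08 μM) were applied for 48 h. Lysates were denatured, neutralized and dot-blotted, then hybridized with a 32P-labelled riboprobe specific for HBV minus-strand DNA and read by phosphorimager. EC50 was the concentration reducing HBV DNA by 50%.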

[2] = Cytotoxicity against mouse AML12 cells assessed as reduction in cell viability incubated for 48 hrs by MTT assay; assay type: toxicity, cell-based; details: AML12 cells
In short: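 Stable AML12HBV10 hepatocytes (AML12-derived), cultured without tetracycline, were exposed to 2-fold serial dilutions (50 μM to 1.56 μM) for 48 h. Viability was inspected microscopically and quantified by MTT. CC50 was the concentration lowering viability by 50%.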

Hepatitis B virus [3] = assay: Antiviral activity against HBV infected in HepDES19 cells assessed as reduction viral DNA incubated for 4 days by qPCR analysis; assay type: functional, organism-based; details: HepDES19, 96 h
In short: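 HepDES19 (HepG2-derived, tetracycline-inducible HBV) cells in 24-well plates, cultured without tetracycline for 2 days, then mock or serial 2-fold compound dilutions for 4 more days. Cytoplasmic HBV core DNA was extracted and quantified by qPCR. EC50 came from triplicate biological experiments by regression.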

[4] = Cytotoxicity against human HepDES19 cells assessed as reduction in cell viability incubated for 6 days by MTT assay; assay type: toxicity, cell-based; details: time 6 day
In short: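 Tetracycline-free HepDES19 cells in 96-well plates were exposed to […] serial dilutions (50 μM to 0.39 μM) for 6 days. Viability was checked by microscopy and measured by MTT. CC50 was the concentration reducing viability by 50%.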

Hepatitis B virus [5] = assay: Antiviral activity against HBV infected in AML12HBV10 cells assessed as change in total viral RNA at 1 to 5 uM after 2 days by Northern blot hybridization; assay type: functional, organism-based; details: dose 1-5 µM, time 2.0 day
In short: (§1)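 AML12HBV10 cells in 24-well plates were kept with or without tetracycline for 24 h. Tet-maintained cells served as the no-pgRNA negative control. Cells were then mock (DMSO) or compound treated for 48 h. Total viral RNA and encapsidated pgRNA were read by Northern blot with rRNA as loading control. Core protein was read by Western blot (C-terminal 14-residue antibody, β-actin control), capsids by native particle gel assay, and replication intermediates by Southern blot.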

Hepatitis B virus [6] = assay: Antiviral activity against HBV infected in AML12HBV10 cells assessed as change in core protein at 1 to 5 uM after 2 days by Northern blot hybridization; assay type: functional, organism-based; details: dose 1-5 µM, time 2.0 day; in short: as §1
Hepatitis B virus [7] = assay: Antiviral activity against HBV infected in AML12HBV10 cells assessed as decrease in capsid assembly at 1 to 5 uM after 2 days by Northern blot hybridization; assay type: functional, organism-based; details: dose 1-5 µM, time 2.0 day
In short: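 AML12HBV10 cells (mouse hepatocyte line carrying tetracycline-inducible, envelope-deficient HBV genome) in 24-well plates. Tetracycline was removed for 24 h before treatment; tetracycline-maintained cells served as negative control. Cells were mock (DMSO) or compound treated for a further 48 h. Intracellular capsids and core-associated DNA were resolved by native agarose gel particle assay.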

Hepatitis B virus [8] = assay: Antiviral activity against HBV infected in AML12HBV10 cells assessed as decrease in encapsidated pgRNA at 1 to 5 uM after 2 days by Northern blot hybridization; assay type: functional, organism-based; details: dose 1-5 µM, time 2.0 day
In short: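 AML12HBV10 cells were induced by tetracycline withdrawal for 24 h, then mock (DMSO) or compound treated for 48 h, with tetracycline-maintained cells as negative control. Encapsidated pgRNA was detected by Northern blot hybridization, using ribosomal RNA as loading control.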

Hepatitis B virus [9] = assay: Antiviral activity against HBV infected in AML12HBV10 cells assessed as decrease in viral DNA replication at 1 to 5 uM after 2 days by Northern blot hybridization; assay type: functional, organism-based; details: dose 1-5 µM, time 2.0 day; in short: as §1

Row | EC50 (Hepatitis B virus [1]) | Compound | CC50 at 48 h [2] | other results
1 | > 10000 nM | O=S(=O)(Nc1ccc(F)c(Cl)c1)N1CCNc2ccccc21 | > 100 µM | –
2 | 1550 nM | O=C(Nc1ccc(F)c(Cl)c1)N1CCCc2ccccc21 | > 100 µM | –
3 | 650 nM | O=C(Nc1cccc(Cl)c1)N1CCN(C(=O)Nc2ccc(F)c(Cl)c2)c2ccccc21 | > 100 µM | –
4 | 8070 nM | O=C(NCc1cccc(Cl)c1)N1CCNc2ccccc21 | > 100 µM | –
5 | 190 nM | O=C(Nc1ccc(F)c(C(F)F)c1)N1CCNc2ccccc21 | > 20 µM | –
6 | > 10000 nM | O=C(Nc1ccc(F)c(Cl)c1)N1CCc2cccnc21 | > 25 µM | –
7 | 340 nM | O=C(Nc1ccc(F)c(C(F)(F)F)c1)N1c2ccccc2NCC1CN1CCC(F)(F)CC1 (stereo not drawn) | 31.4 µM | –
8 | 1700 nM | O=C(Nc1ccc(F)c(Cl)c1)N1c2ccccc2NCC1CN1CCC(F)(F)C1 (stereo not drawn) | > 100 µM | –
9 | 1610 nM | O=C(Nc1ccc(F)c(Cl)c1)N1CC(CN2CCC(F)(F)CC2)N(C(=O)Nc2ccc(F)c(Cl)c2)c2ccccc21 (stereo not drawn) | > 100 µM | –
10 | 4320 nM | O=C(Nc1ccc(F)c(Cl)c1)N1CC(CN2CCC(F)(F)CC2)Nc2ccccc21 (stereo not drawn) | > 100 µM | –
11 | 1780 nM | O=C(Nc1ccc(F)c(Cl)c1)N1CCNc2cc(F)c(F)cc21 | > 100 µM | –
12 | > 10000 nM | NC1CCN(C(=O)Nc2ccc(F)c(Cl)c2)c2ccccc21 (racemic) | > 100 µM | –
13 | > 10000 nM | O=C(NCc1ccccc1)N1CCN(C(=O)Nc2ccc(F)c(Cl)c2)c2ccccc21 | > 20 µM | –
14 | 1110 nM | O=C(Nc1ccnc(Cl)c1)N1CCN(C(=O)Nc2ccc(F)c(Cl)c2)c2ccccc21 | > 20 µM | –
15 | 290 nM | O=C(Nc1cc(F)c(F)c(F)c1)N1c2ccccc2NCC1CN1CCC(F)(F)CC1 (stereo not drawn) | > 50 µM | –
16 | > 10000 nM | CC1CN(C(=O)Nc2ccc(F)c(Cl)c2)c2ccccc2N1 (stereo not drawn) | > 50 µM | –
17 | > 10000 nM | CC1(C)CCN(CC2CNc3ccccc3N2C(=O)Nc2ccc(F)c(Cl)c2)CC1 (stereo not drawn) | > 40 µM | –
18 | > 10000 nM | O=C(Nc1ccc(F)c(Cl)c1)N1CCN(CCCCF)c2ccccc21 | > 50 µM | –

Continued, compound first:

Row | Compound | EC50 (Hepatitis B virus [1]) | CC50 at 48 h [2] | other results
19 | O=C(Nc1cccc(Cl)c1)N1c2ccccc2NCC1CN1CCC(F)(F)CC1 (stereo not drawn) | 350 nM | > 50 µM | –
20 | O=C(Nc1ccc(F)c(Cl)c1)N1c2ccccc2NCC1c1ccccc1 (stereo not drawn) | 780 nM | > 50 µM | –
21 | Cc1cc(NC(=O)N2CCNc3ccccc32)ccc1F | 240 nM | > 20 µM | –
22 | Cc1cc(NC(=O)N2c3ccccc3NCC2CN2CCC(F)(F)CC2)ccc1F (stereo not drawn) | 270 nM | > 50 µM | –
23 | O=C(Nc1cc(F)c(F)c(F)c1)N1CCN(C(=O)Nc2ccc(F)c(Cl)c2)c2ccccc21 | 320 nM | > 20 µM | –
24 | O=C(Nc1ccc(F)c(Cl)c1)C1CCNc2ccccc21 (racemic) | > 10000 nM | > 100 µM | –
25 | O=C(Nc1ccc(C(O)(C(F)(F)F)C(F)(F)F)cc1)N1CCNc2ccccc21 | > 10000 nM | > 20 µM | –
26 | O=C(Nc1ccc(F)c(C(F)F)c1)N1c2ccccc2NCC1CN1CCC(F)(F)CC1 (stereo not drawn) | 100 nM | > 50 µM | EC50 (Hepatitis B virus [3]): 40 nM; CC50 at 144 h [4]: 29.3 µM
27 | O=C(Nc1ccc(F)c(Cl)c1)N1CC(c2ccccc2)Nc2ccccc21 (stereo not drawn) | 10000 nM | > 50 µM | –
28 | [N-]=[N+]=Nc1ccc(NC(=O)N2CCNc3ccccc32)cc1Cl | 1660 nM | > 100 µM | –
29 | O=C(Nc1ccc(F)c(Cl)c1)N1CCN(C(=O)Nc2cc(Cl)c(F)cc2F)c2ccccc21 | 390 nM | > 20 µM | EC50 (Hepatitis B virus [3]): 950 nM; CC50 at 144 h [4]: 16.8 µM
30 | O=C(Nc1ccc(F)c(Cl)c1)N1CCN(C(=O)Nc2ccc(F)c(Cl)c2)[C@H]2CCCC[C@H]21 | > 10000 nM | > 100 µM | –
31 | O=C(Nc1ccc(F)c(Cl)c1)N1c2ccccc2NCC1CN1CCC(F)(F)CC1 (stereo not drawn) | 280 nM | > 50 µM | –
32 | O=C(Nc1cc(F)c(F)c(F)c1)N1CCNc2ccccc21 | 630 nM | > 100 µM | –
33 | O=C(Nc1ccc(F)c(F)c1)N1c2ccccc2NCC1CN1CCC(F)(F)CC1 (stereo not drawn) | 390 nM | > 50 µM | –
34 | O=C(Nc1ccc(F)c(Cl)c1)N1CC2(CCCC2)Nc2ccccc21 | > 10000 nM | > 100 µM | –
35 | CC(C)C1CNc2ccccc2N1C(=O)Nc1ccc(F)c(Cl)c1 (stereo not drawn) | 4500 nM | > 100 µM | –
36 | O=C(Nc1ccc(F)c(Cl)c1)N1CCN(C(=O)Nc2ccc(F)c(Cl)c2)c2ccccc21 | 1010 nM | > 12.5 µM | Activity (Hepatitis B virus [5]): inactive; Activity (Hepatitis B virus [6]): inactive; Activity (Hepatitis B virus [7]): Active; Activity (Hepatitis B virus [8]): Active; Activity (Hepatitis B virus [9]): Active
37 | N#Cc1cc(NC(=O)N2CCNc3ccccc32)ccc1F | 520 nM | > 20 µM | –

Row | Compound | EC50 (Hepatitis B virus [1]) | CC50 at 48 h [2] | other results
38 | O=C1CN(C(=O)Nc2ccc(F)c(Cl)c2)c2ccccc2N1 | > 10000 nM | > 50 µM | –
39 | O=C(Nc1ccc(F)c(Cl)c1)c1cccc2c1OCCO2 | – | – | EC50 (Hepatitis B virus [3]): 1020 nM; CC50 at 144 h [4]: > 50 µM
40 | CC1CNc2ccccc2N1C(=O)Nc1ccc(F)c(Cl)c1 (stereo not drawn) | 3020 nM | > 100 µM | –
41 | O=C(Nc1ccc(F)c(Cl)c1)N1CCN[C@H]2CCCC[C@H]21 (relative stereo) | > 10000 nM | > 100 µM | –
42 | O=C(Nc1ccc(F)c(Cl)c1)N1CC(CN2CCOCC2)Nc2ccccc21 (stereo not drawn) | > 10000 nM | > 20 µM | –
43 | O=C(Nc1cc(Cl)ccc1F)N1CCNc2ccccc21 | 770 nM | > 100 µM | –
44 | O=C(Nc1ccccc1)N1CCN(C(=O)Nc2ccc(F)c(Cl)c2)c2ccccc21 | 7340 nM | > 12.5 µM | –
45 | O=C(Nc1ccc(F)c(Cl)c1)N1CC(CN2CCC(F)(F)C2)Nc2ccccc21 (stereo not drawn) | 5090 nM | > 100 µM | –
46 | O=C(Nc1ccc(F)c(C(F)(F)F)c1)N1CCNc2ccccc21 | 320 nM | > 20 µM | –
47 | O=C(Nc1ccc(F)c(Cl)c1)N1CC(CN2CCOCC2)N(C(=O)Nc2ccc(F)c(Cl)c2)c2ccccc21 (stereo not drawn) | 2030 nM | > 100 µM | –
48 | O=C(Nc1ccc(F)c(Cl)c1)N1CCCCc2ccccc21 | > 10000 nM | > 100 µM | –
49 | O=C(Nc1ccc(F)c(Cl)c1)N1CCc2ccccc21 | 970 nM | > 100 µM | –
50 | O=C(Cc1ccc(F)c(Cl)c1)N1CCNc2ccccc21 | > 10000 nM | > 20 µM | –
51 | N#Cc1cc(NC(=O)N2c3ccccc3NCC2CN2CCC(F)(F)CC2)ccc1F (stereo not drawn) | 90 nM | > 50 µM | EC50 (Hepatitis B virus [3]): 150 nM; CC50 at 144 h [4]: > 50 µM
52 | O=C(Nc1cccc(Cl)c1)N1CCNc2ccccc21 | 1130 nM | > 100 µM | –
53 | O=C(Nc1cc(F)c(F)c(Cl)c1)N1CCNc2ccccc21 | 930 nM | > 100 µM | –
54 | O=C(Nc1cccnc1)N1CCN(C(=O)Nc2ccc(F)c(Cl)c2)c2ccccc21 | 5760 nM | > 100 µM | –
55 | O=C(Nc1ccc(F)c(Cl)c1)N1c2ccccc2NCC1CN1CCOCC1 (stereo not drawn) | 7300 nM | > 40 µM | –
56 | O=C(Nc1ccc(F)c(Cl)c1)N1CC(CN2CCC(F)(F)C2)N(C(=O)Nc2ccc(F)c(Cl)c2)c2ccccc21 (stereo not drawn) | 1140 nM | > 100 µM | –
